# Source: PubChem (SRMLSC)
# HCT116 PTEN-null – growth suppressors of cells with PTEN tumor suppressor deletion | viability, % at 10 µM | 140,000 tested, 1.2% active | HCT116 PTEN-null viability, CellTiter-Glo, 60 h; active compounds read low;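 active means viability at or below a set limit, 4 SD under the median of all tested compounds, cut at about 3.7% in these data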;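 further: PTEN knockout HCT116 line with beta catenin targeted HCT116 as companion control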
# Fibroblast inh – blocks proliferation of human lung fibroblasts | LL 47 human lung fibroblast viability, ATP luminescence; active compounds read low | viability, % at 10 µM | 85,000 tested, 1.1% active;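 active means viability at or below 50% in the single dose screen; inactive means viability above 50%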;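 further: compound exposure lasted 72 h before the ATP readout; 100% = median luminescence of untreated cell-only wells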
#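 Material: human lung fibroblast line LL 47, low passage; Evaluation: viability percentage against median untreated-cell control; Buffer or medium: 15% FBS in IMEM; Incubation: 72 h compound exposure at 37 °C after overnight plating; Dosing: 0.1% DMSO in all compound wells; Measured by: CellTiter-Glo luminescence.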
# bCat KO growth – beta-catenin-lacking colon tumor cell growth suppression; viability, % at 10 µM; 140,000 tested, 1.5% active; HCT116 beta-catenin knockout viability, CellTiter-Glo, 60 h; active compounds read low; AID 818;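 active means viability at or under a set limit, the compound median less 4 SD, cut at about 6% in these data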;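 further: 0% = Hyamine 1622 control at 20 µM and 100% = untreated cell control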
# H69AR growth 86K – blocks growth of human H69AR lung tumor cells | H69AR lung tumor viability, ATP luminescence, 72 h; active compounds read low | viability, % at 10 µM | AID 598 | 85,000 tested, 6% active;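 active means viability at or below 40%; inactive means viability above 40%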;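 further: multidrug resistant small cell line overexpressing MRP-1 efflux transporter; 100% = mean luminescence of untreated control wells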
# HUVEC inhibit – inhibitors of human endothelial cell proliferation | HUVEC proliferation, CellTiter-Glo luminescence, 72 h; active compounds read low | viability, % at 10 µM (by protocol) | 86,000 tested, 1.1% active;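 active means viability at or below 30%; inactive means viability above 30%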;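 further: 100% = median luminescence of DMSO-only cell control wells on each plate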
# An asterisk follows results filed as active; / = no result shown. The full list was thinned out, with hits kept by preference.
SMILES,HCT116 PTEN-null,Fibroblast inh,bCat KO growth,H69AR growth 86K,HUVEC inhibit
COc1ccc(CC(=O)Oc2cc(C)[nH]c(=O)c2[N+](=O)[O-])cc1,92,/,96,/,/
CC(=O)C1=C(c2ccccc2)OC(N)=C(C#N)C1c1ccccc1C (centres undefined),74,/,77,/,/
COc1ccc(C2c3c(oc4ccccc4c3=O)C(=O)N2CCN2CCOCC2)cc1OC (centres undefined),/,99,/,83,102
O=C(Nc1nnc(-c2ccc(Cl)cc2)o1)c1nc2ccccc2s1,70,95,78,17*,38
O=C(O)CN(CC(=O)O)CC(=O)O,/,90,/,99,100
COc1ccc(/C=N/NC(=O)c2c(-c3ccccc3)noc2C)cc1,96,/,105,/,/
CCOc1ccc(-c2nnn(CC(=O)Nc3cc(OC)cc(OC)c3)n2)cc1OCC,63,95,54,10*,55
CCOC(=O)Nc1ccc2c(c1)N(C(=O)CCN1CCOCC1)c1ccccc1S2=O (centres undefined),16,74,9,1.9*,73
Cc1ccccc1-n1c(C)nnc1SCC(=O)N1CCc2ccccc2C1,99,/,104,/,/
COc1ccc(CNC(=O)C(CCSC)NC(=O)c2ccco2)cc1 (centres undefined),93,/,101,/,/
CCN(CC(=O)Nc1cc(C)nn1-c1nc(C)cc(C)n1)Cc1ccccc1,52,73,56,14*,51
c1ccc(-c2nc3cc4ccccc4cc3[nH]2)nc1,40,52,40,16*,55
Cc1ccc(N(CN2C(=O)c3ccccc3C2=O)C(=O)c2ccc([N+](=O)[O-])cc2[N+](=O)[O-])cc1,97,/,95,/,/
CCOc1ccc(C(=O)Nc2cc(C)on2)cc1,84,/,78,36*,99
CCC(=O)N1CCc2cc(Br)cc(S(=O)(=O)N3CCCCCC3)c21,79,104,86,75,100
CCn1ncc(C2=NOC(C(=O)NCc3ccc(OC)cc3)C2)c1C (centres undefined),37,103,36,21*,64
CC(=O)c1sc(Nc2nc(C)cc(C)n2)nc1C,79,98,84,29*,81
OCc1ccc(O)c2ncccc12,5,28*,4.3*,22*,112
O=C(/C=C/c1ccccc1F)c1cccc([N+](=O)[O-])c1,2.6*,/,3.2*,/,/
COc1ccc2nc3ccccc3nc2c1NC(=O)c1ccc(Cl)cc1Cl,83,/,89,/,/
COc1ccc(-c2cc(C(F)(F)F)nc(SCC(=O)NCc3cccs3)n2)cc1OC,82,/,87,/,/
S=C(Nc1ccccc1)Nc1nc2ccccc2n1CCOc1ccc(Cl)cc1,0.9*,/,1.1*,/,/
COc1ccc(C(CCN(Cc2ccc(OC)c(OC)c2)C(C)=O)c2ccccc2)cc1 (centres undefined),75,/,77,/,/
O=C(N/N=C/c1ccccn1)c1cc(-c2ccc(Cl)cc2)nc2ccccc12,3.2*,/,3.7*,/,/
CN(c1ccccc1)c1cc(=O)[nH]c(=O)[nH]1,99,/,113,/,/
SMILES,HCT116 PTEN-null,Fibroblast inh,bCat KO growth,H69AR growth 86K,HUVEC inhibit
O=C1c2ccccc2C(=O)N1CC(O)CNc1ccc(Br)cc1 (centres undefined),105,/,101,/,/
Cc1cc(C)n(-c2nc(NC(C)C)nc(NC(C)C)n2)n1,57,/,42,/,/
Cc1ccc2c(c1)c1cccc3c1n2CCN3CCC(N)=O,61,86,73,95,21*
COc1ccc(N=C2S/C(=C\c3ccc(N4CCOCC4)o3)C(=O)N2CCc2c[nH]c3ccccc23)cc1,1.6*,/,1.9*,/,/
COc1ccc(NC(=O)CN(C2CCCCC2)S(C)(=O)=O)cc1OC,100,96,112,84,99
O=C(NCC1CCCO1)c1ccc(S(=O)(=O)N2CCC(c3nc4ccc(Cl)cc4[nH]3)CC2)cc1 (centres undefined),26,64,23,36*,68
O=c1oc2ccccc2cc1-c1csc(Nc2nc3ccc(F)cc3s2)n1,68,/,80,/,/
O=C(NCc1cccnc1)/C(=C\c1ccc(-c2cccc(Cl)c2)o1)S(=O)(=O)c1ccccc1,1.7*,/,1.7*,/,/
O=C(c1cnn2c1NC(c1ccco1)CC2C(F)(F)F)N1CCN(c2cccc(Cl)c2)CC1 (centres undefined),39,88,62,14*,58
COc1cc(C#CC#CCN2CCCCC2)ccc1O,75,94,70,3.6*,98
O=C(COC(=O)c1ccccc1C(=O)c1ccc(Cl)cc1)NC(c1ccccc1)c1ccccc1,73,/,72,/,/
Cc1[nH]c2ccccc2c1C1=NNC(=Nc2ccc(F)cc2)SC1,18,/,14,/,/
COc1ccc(-c2cc(C(F)(F)F)nc(N3CCN(c4ccc(F)cc4)CC3)n2)cc1OC,102,94,99,17*,68
Cc1nn(-c2nc3ccccc3s2)c(N)c1-c1ccccc1,95,98,91,88,110
CCCCCCCCC[n+]1cccc2c3ccccc3ccc21,1.2*,/,1.2*,/,/
CC(C)(C)C1CC=C2C(C#N)=C(N)C(C#N)(C#N)C(c3cccs3)C2C1 (centres undefined),/,88,/,65,2.1*
CC1CCC(C(C)C)C(OC(=O)Cn2c(-c3ccc(F)cc3)[n+](C)c3ccccc32)C1 (centres undefined),1.5*,/,2.0*,/,/
CCOc1ccc(NC(=O)C(c2ccccn2)N(C(=O)CCl)c2ccc(F)cc2)cc1 (centres undefined),89,/,84,/,/
Oc1c(N=Nc2ccccn2)ccc2ccccc12,2.0*,/,1.8*,/,/
Cn1c(=O)n(Cc2ccc(F)cc2)c(=O)c2c1nc1n2CCCN1Cc1ccccc1,63,85,56,38*,94
COCCn1c(N)c(S(=O)(=O)c2cccs2)c2nc3ccccc3nc21,89,98,96,73,99
CCOC(=O)c1c(C)c(C(=O)Nc2ccc3c(c2)OCO3)c(C)n1C,92,97,79,84,87
Cc1ccc(-n2c(C)c3c(C)nnc(C)c3c2C)cc1,/,102,/,81,87
Cc1cc(C(=O)c2ccc(C(C)(C)C)cc2)c(NC(=O)CCl)s1,1.3*,/,1.1*,/,/
COc1ccc(CNC(=O)C(C#N)c2nc3ccccc3nc2N2CCCC2)cc1 (centres undefined),55,90,58,34*,72
SMILES,HCT116 PTEN-null,Fibroblast inh,bCat KO growth,H69AR growth 86K,HUVEC inhibit
Cc1nnsc1C(=O)Nc1cc(Cl)ccc1Cl,102,98,97,95,100
CCOC(=O)CN1N=C(c2ccc(Cl)s2)CSC1=O,112,/,96,/,/
Cc1ccnc(NC(=O)CCCOc2cc(=O)n(C)c3ccccc23)c1,2.9*,/,5.4*,/,/
CCCn1c(=O)[nH]c2ccccc21,101,104,99,96,85
O=C(Cc1ccc(NS(=O)(=O)c2ccc(F)cc2)cc1)NCc1ccccc1,94,89,100,90,112
COC(=O)c1c(C(=O)OC)n(CCCN)c2ccc(C)cc12,77,93,73,102,87
